In ChEMBL document CHEMBL1153509, “2-O-beta-d-glucopyranosyl-sn-glycerol based analogues of sulfoquinovosyldiacylglycerols (SQDG) and their role in inhibiting Epstein-Barr virus early antigen activation” (Bioorg Med Chem, 2009):

Tests used:
[1] = Cytotoxicity against human Raji cells assessed as cell viability at 100 molar ratio after 48 hrs by trypan blue staining method; assay type: cell-based; conditions: read-out: Activity
Method in brief: (§1)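 Raji cells (1×10^6/mL) in RPMI 1640 with 10% fetal calf serum were incubated 48 h at 37 °C with 4 mM n-butyric acid, 32 pmol TPA in DMSO and test compound in DMSO. Compound doses were set as mol ratio to TPA. Viability was read by Trypan Blue staining 2 days after treatment.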

Raji [2] = experiment: Inhibition of 12-O-tetradecanoylphorbol-13-acetate-induced EBV-early antigen activation in human Raji cells assessed as early antigen induction at 10 molar ratio after 48 hrs by conventional indirect immunofluorescence technique relative to TPA; assay type: cell-based; design: scale not given: the % may be the effect or the level left; conditions: human gammaherpesvirus 4
Method in brief: (§2)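 Raji cells (1×10^6/mL, RPMI 1640 plus 10% FCS) were incubated at 37 °C for 48 h in medium with 4 mM n-butyric acid, 32 pmol TPA in DMSO and test compound in DMSO, dosed as mol ratio to TPA. EA was detected by indirect immunofluorescence using high-titer EBV-positive NPC patient sera and FITC anti-human IgG, counting at least 500 cells. Runs were in triplicate. Results are expressed as % of the butyric acid plus TPA control (100%).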

Raji [3] = experiment: Inhibition of 12-O-tetradecanoylphorbol-13-acetate-induced EBV-early antigen activation in human Raji cells assessed as early antigen induction at 500 molar ratio after 48 hrs by conventional indirect immunofluorescence technique relative to TPA; assay type: cell-based; design: scale not given: the % may be the effect or the level left; conditions: human gammaherpesvirus 4; method in brief: as §2
[4] = Inhibition of 12-O-tetradecanoylphorbol-13-acetate-induced EBV-early antigen activation in human Raji cells assessed per TPA after 48 hrs by conventional indirect immunofluorescence technique; assay type: cell-based, human gammaherpesvirus 4
Method in brief: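 Raji cells (1×10^6/mL) were treated at 37 °C for 48 h with 4 mM n-butyric acid, 32 pmol TPA and test compound in DMSO. EA-positive cells were scored by indirect immunofluorescence (NPC patient sera, FITC anti-human IgG), at least 500 cells per run, in triplicate. IC50 was given as the compound/TPA mol ratio inhibiting 50% of the TPA-activated positive control.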

Raji [5] = experiment: Inhibition of 12-O-tetradecanoylphorbol-13-acetate-induced EBV-early antigen activation in human Raji cells assessed as early antigen induction at 100 molar ratio after 48 hrs by conventional indirect immunofluorescence technique relative to TPA; assay type: cell-based; design: scale not given: the % may be the effect or the level left; conditions: human gammaherpesvirus 4; method in brief: as §2
[6] = Cytotoxicity against human Raji cells assessed as cell viability at 500 molar ratio after 48 hrs by trypan blue staining method; assay type: cell-based; conditions: read-out: Activity; method in brief: as §1
Raji [7] = experiment: Inhibition of 12-O-tetradecanoylphorbol-13-acetate-induced EBV-early antigen activation in human Raji cells assessed as early antigen induction at 1000 molar ratio after 48 hrs by conventional indirect immunofluorescence technique relative to TPA; assay type: cell-based; design: scale not given: the % may be the effect or the level left; conditions: human gammaherpesvirus 4; method in brief: as §2
[8] = Cytotoxicity against human Raji cells assessed as cell viability at 10 molar ratio after 48 hrs by trypan blue staining method; assay type: cell-based; conditions: read-out: Activity; method in brief: as §1
[9] = Cytotoxicity against human Raji cells assessed as cell viability at 1000 molar ratio after 48 hrs by trypan blue staining method; assay type: cell-based; conditions: read-out: Activity; method in brief: as §1

For CCCCCCCCCCCCCCCCCC(=O)OCC(COC(=O)CCCCCCCCCCCCCCCCC)O[C@@H]1O[C@H](CO)[C@@H](O)[C@H](O)[C@H]1O, the viability at 48 h, 100 molar ratio [1] was 80%, the Activity (Raji [2]) was 100% and the Activity (Raji [3]) was 57.8%. The IC50 [4] was 484 mol ratio/TPA, the Activity (Raji [5]) was 82.8% and the viability at 48 h, 500 molar ratio [6] was 70%. For the same molecule, the Activity (Raji [7]) was 16.2%, the viability at 48 h, 10 molar ratio [8] was 80% and the viability at 48 h, 1000 molar ratio [9] was 60%.

Work on CCCCCC(=O)OC[C@H](CO)O[C@@H]1O[C@H](COC(=O)CCCCC)[C@@H](O)[C@H](O)[C@H]1O yielded a viability at 48 h, 100 molar ratio [1] of 80%, an Activity (Raji [2]) of 71.5% and an Activity (Raji [3]) of 15.1%. For the same molecule, the IC50 [4] was 37.3 mol ratio/TPA, the Activity (Raji [5]) was 34.6% and the viability at 48 h, 500 molar ratio [6] was 80%. The Activity (Raji [7]) was 0%, the viability at 48 h, 10 molar ratio [8] was 80% and the viability at 48 h, 1000 molar ratio [9] was 70%.

In the case of CCCCCCCCCCCC(=O)OCC(COC(=O)CCCCCCCCCCC)O[C@@H]1O[C@H](CS(=O)(=O)[O-])[C@@H](O)[C@H](O)[C@H]1O.[Na+], the viability at 48 h, 100 molar ratio [1] is reported as 80%, the Activity (Raji [2]) is reported as 100% and the Activity (Raji [3]) is reported as 62.6%. For the same molecule, the IC50 [4] was 581 mol ratio/TPA, the Activity (Raji [5]) was 85.2% and the viability at 48 h, 500 molar ratio [6] was 70%. It also gave an Activity (Raji [7]) of 23.4%, a viability at 48 h, 10 molar ratio [8] of 80% and a viability at 48 h, 1000 molar ratio [9] of 50%.

In the case of CCCCCCCCCCCCCCCCCC(=O)OCC(COC(=O)CCCCCCCCCCCCCCCCC)O[C@@H]1O[C@H](CS(=O)(=O)[O-])[C@@H](O)[C@H](O)[C@H]1O.[Na+], the viability at 48 h, 100 molar ratio [1] is reported as 80%, the Activity (Raji [2]) is reported as 100% and the Activity (Raji [3]) is reported as 65.1%. For the same molecule, the IC50 [4] was 632 mol ratio/TPA, the Activity (Raji [5]) was 87.4% and the viability at 48 h, 500 molar ratio [6] was 70%. It also gave an Activity (Raji [7]) of 25.1%, a viability at 48 h, 10 molar ratio [8] of 80% and a viability at 48 h, 1000 molar ratio [9] of 50%.

CCCCCCCCCCCC(=O)OCC(COC(=O)CCCCCCCCCCC)O[C@@H]1O[C@H](CO)[C@@H](O)[C@H](O)[C@H]1O gave a viability at 48 h, 100 molar ratio [1] of 80%, an Activity (Raji [2]) of 100% and an Activity (Raji [3]) of 52.4%. It also gave an IC50 [4] of 402 mol ratio/TPA, an Activity (Raji [5]) of 80.5% and a viability at 48 h, 500 molar ratio [6] of 70%. For the same molecule, the Activity (Raji [7]) was 13%, the viability at 48 h, 10 molar ratio [8] was 80% and the viability at 48 h, 1000 molar ratio [9] was 60%.

Molecule CCCCCC(=O)OCC(COC(=O)CCCCC)O[C@@H]1O[C@H](CO)[C@@H](O)[C@H](O)[C@H]1O has a viability at 48 h, 100 molar ratio [1] of 80%, an Activity (Raji [2]) of 100% and an Activity (Raji [3]) of 46.8%. It also gave an IC50 [4] of 327 mol ratio/TPA, an Activity (Raji [5]) of 76.9% and a viability at 48 h, 500 molar ratio [6] of 70%. For the same molecule, the Activity (Raji [7]) was 9.3%, the viability at 48 h, 10 molar ratio [8] was 80% and the viability at 48 h, 1000 molar ratio [9] was 60%.

Molecule CCCCCC(=O)OCCO[C@@H]1O[C@H](CO)[C@H](O)[C@H](O)[C@H]1O has a viability at 48 h, 100 molar ratio [1] of 80%, an Activity (Raji [2]) of 100% and an Activity (Raji [3]) of 49.5%. The IC50 [4] was 350 mol ratio/TPA, the Activity (Raji [5]) was 78.5% and the viability at 48 h, 500 molar ratio [6] was 80%. The Activity (Raji [7]) was 6.7%, the viability at 48 h, 10 molar ratio [8] was 80% and the viability at 48 h, 1000 molar ratio [9] was 70%.

Work on CCCCCC(=O)OCC(COC(=O)CCCCC)O[C@@H]1O[C@H](CS(=O)(=O)[O-])[C@@H](O)[C@H](O)[C@H]1O.[Na+] yielded a viability at 48 h, 100 molar ratio [1] of 80%, an Activity (Raji [2]) of 100% and an Activity (Raji [3]) of 60.5%. The IC50 [4] was 539 mol ratio/TPA, the Activity (Raji [5]) was 84.3% and the viability at 48 h, 500 molar ratio [6] was 70%. For the same molecule, the Activity (Raji [7]) was 20.3%, the viability at 48 h, 10 molar ratio [8] was 80% and the viability at 48 h, 1000 molar ratio [9] was 50%.
